Assay results gathered from unrelated publications.
Each line is one published result; the experiments were not run side by side. In brackets after ≈: the same amount, converted by molar mass.
Organism: Bacillus subtilis

Structure (SMILES) | test | system | conditions | measurement | result
O=C1NC(=S)N/C1=C\c1c2ccccc2c(-c2ccc(N(c3ccccc3)c3ccccc3)cc2)c2ccccc12 | microbial killing, broth dilution | ATCC6633 | – | MBC | > 1000 µg/mL
CCOC(=O)c1c(N)csc1-c1cn(-c2ccccc2)nc1-c1ccc(C)cc1 | microbial growth, well diffusion | – | 100000 µg/mL | inhibition zone | 28 mm
CN(/N=C/c1cn(-c2ccc(C(=O)O)cc2)nc1-c1cccc(F)c1)c1ccccc1 | microbial growth | ATCC6623 | – | MIC | 12.5 µg/mL (≈ 30.2 µM)
CCOC(=O)c1c(N)csc1-c1cn(-c2ccccc2)nc1-c1ccccc1 | microbial growth, well diffusion | – | 100000 µg/mL | inhibition zone | 23 mm
O=C1NC(=S)S/C1=C\c1ccc(-c2ccc(N(c3ccccc3)c3ccccc3)cc2)cc1 | microbial killing, broth dilution | ATCC6633 | – | MBC | > 1000 µg/mL
CC1(C)S[C@@H]2[C@H](NC(=O)[C@H](N)c3ccccc3)C(=O)N2[C@H]1C(=O)O | microbial growth, agar dilution | ATCC6633 | 26.93 µM | inhibition | 100%
N#CC(=Cc1ccccc1O)C1=NC(=O)C(=Cc2cn(-c3ccccc3)nc2-c2ccccc2)S1 | microbial killing, broth dilution | – | – | MBC | 0.5 µg/mL (≈ 1.05 µM)
O=C(O)CN1C(=O)/C(=C/c2ccc(-c3ccc(N(c4ccccc4)c4ccccc4)cc3)cc2)SC1=S | microbial killing, broth dilution | ATCC6633 | – | MBC | 1.95 µg/mL (≈ 3.73 µM)
O=C(N[C@H](CO)[C@H](O)c1ccc([N+](=O)[O-])cc1)C(Cl)Cl | microbial growth, disc diffusion | – | 50 µg/disc | inhibition zone | 21 mm
CC[C@H]1OC(=O)[C@H](C)[C@@H](O[C@H]2C[C@@](C)(OC)[C@@H](O)[C@H](C)O2)[C@H](C)[C@@H](O[C@@H]2O[C@H](C)C[C@H](N(C)C)[C@H]2O)[C@](C)(O)C[C@@H](C)/C(=N\OCOCCOC)[C@H](C)[C@@H](O)[C@]1(C)O | microbial growth, disc diffusion | ATCC6633 | 20000 µg/mL, 24 h | inhibition zone | 23 mm
O=C(O)CN1C(=O)/C(=C/c2ccc(-c3ccc(N(c4ccccc4)c4ccccc4)cc3)cc2)NC1=S | microbial killing, broth dilution | ATCC6633 | – | MBC | 3.9 µg/mL (≈ 7.71 µM)
N#CC(=Cc1ccc(Cl)cc1)C1=NC(=O)C(=Cc2cn(-c3ccccc3)nc2-c2ccccc2)S1 | microbial growth, well diffusion | – | 100000 µg/mL | inhibition zone | 22 mm
O=C(O)c1ccc(-n2cc(/C=N/Nc3ccc(Cl)cc3Cl)c(-c3cccc(F)c3)n2)cc1 | microbial growth | ATCC6623 | – | MIC | 1.56 µg/mL (≈ 3.32 µM)
